{
  "source": "ChEMBL document CHEMBL1123695",
  "about": "“Synthesis and 3'-substituent effects of some 7 alpha-methoxy-1-oxacephems on antibacterial activity and alkaline hydrolysis rates” (1987)",
  "format_in_all_cases": "functional",
  "key": {"Escherichia coli [1]": {"system": "Escherichia coli", "test": "Antibacterial activity against Escherichia coli (EC-14) a sensitive gram-negative bacteria", "how_it_was_run": "(§1)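 Agar dilution on sensitivity test agar containing serial twofold antibiotic dilutions. Overnight tryptosoy broth cultures were diluted in the same broth to about 10^6 cells/mL, and one loopful was applied with an inoculating device. Plates were incubated at 37 °C for 18-20 h. MIC was taken as the lowest concentration inhibiting visible growth, in micrograms per milliliter.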"}, "Bacteria [2]": {"system": "Bacteria", "test": "Geometric mean of the four MIC's of different sensitive gram negative bacteria expressed"}, "Escherichia coli [3]": {"system": "Escherichia coli", "test": "Antibacterial activity against Escherichia coli (NIHJ JC-2) a sensitive gram-negative bacteria", "how_it_was_run": "as §1"}, "Klebsiella pneumoniae": {"system": "Klebsiella pneumoniae", "test": "Antibacterial activity against Kleb. pneumoniae (SRL-1) a sensitive gram-negative bacteria", "how_it_was_run": "as §1"}, "Escherichia coli [4]": {"system": "Escherichia coli", "test": "Antibacterial activity against Escherichia coli (H) a sensitive gram-negative bacteria", "how_it_was_run": "as §1"}, "Bacteria [5]": {"system": "Bacteria", "test": "Geometric mean of the four MIC's of different sensitive gram negative bacteria."}},
  "data": [
    {"smiles": "CO[C@@]1(NC(=O)Cc2ccccc2)C(=O)N2C(C(=O)[O-])=C(CO)CO[C@@H]21.[Na+]", "values": [
      {"measurement": "MIC", "setting": "Escherichia coli [1]", "result": 50, "unit": "µg/mL"},
      {"measurement": "Geometric mean", "setting": "Bacteria [2]", "result": 130, "unit": "µM"},
      {"measurement": "MIC", "setting": "Escherichia coli [3]", "result": 100, "unit": "µg/mL"},
      {"measurement": "MIC", "setting": "Klebsiella pneumoniae", "result": 50, "unit": "µg/mL"},
      {"measurement": "MIC", "setting": "Escherichia coli [4]", "result": 25, "unit": "µg/mL"}
    ]},
    {"smiles": "CO[C@@]1(NC(=O)Cc2ccccc2)C(=O)N2C(C(=O)[O-])=C(CC#N)CO[C@@H]21.[Na+]", "values": [
      {"measurement": "MIC", "setting": "Escherichia coli [1]", "result": 25, "unit": "µg/mL"},
      {"measurement": "Geometric mean", "setting": "Bacteria [2]", "result": 63.6, "unit": "µM"},
      {"measurement": "MIC", "setting": "Escherichia coli [3]", "result": 50, "unit": "µg/mL"},
      {"measurement": "MIC", "setting": "Klebsiella pneumoniae", "result": 25, "unit": "µg/mL"},
      {"measurement": "MIC", "setting": "Escherichia coli [4]", "result": 12.5, "unit": "µg/mL"}
    ]},
    {"smiles": "CO[C@@]1(NC(=O)Cc2ccccc2)C(=O)N2C(C(=O)[O-])=C(COC(N)=O)COC21.[Na+]", "note": "(stereo not given in full)", "values": [
      {"measurement": "MIC", "setting": "Escherichia coli [1]", "result": 0.78, "unit": "µg/mL"},
      {"measurement": "Geometric mean", "setting": "Bacteria [2]", "result": 3.66, "unit": "µM"},
      {"measurement": "MIC", "setting": "Escherichia coli [3]", "result": 3.13, "unit": "µg/mL"},
      {"measurement": "MIC", "setting": "Klebsiella pneumoniae", "result": 3.13, "unit": "µg/mL"},
      {"measurement": "MIC", "setting": "Escherichia coli [4]", "result": 0.78, "unit": "µg/mL"}
    ]},
    {"smiles": "CO[C@@]1(NC(=O)Cc2ccccc2)C(=O)N2C(C(=O)[O-])=C(C[n+]3ccccc3)COC21", "note": "(stereo not given in full)", "values": [
      {"measurement": "MIC", "setting": "Escherichia coli [1]", "result": 12.5, "unit": "µg/mL"},
      {"measurement": "Geometric mean", "setting": "Bacteria [2]", "result": 29.5, "unit": "µM"},
      {"measurement": "MIC", "setting": "Escherichia coli [3]", "result": 12.5, "unit": "µg/mL"},
      {"measurement": "MIC", "setting": "Klebsiella pneumoniae", "result": 12.5, "unit": "µg/mL"},
      {"measurement": "MIC", "setting": "Escherichia coli [4]", "result": 12.5, "unit": "µg/mL"}
    ]},
    {"smiles": "CO[C@@]1(NC(=O)Cc2ccccc2)C(=O)N2C(C(=O)[O-])=C(CSc3nnnn3C)CO[C@@H]21.[Na+]", "values": [
      {"measurement": "MIC", "setting": "Escherichia coli [1]", "result": 0.39, "unit": "µg/mL"},
      {"measurement": "Geometric mean", "setting": "Bacteria [2]", "result": 0.684, "unit": "µM"},
      {"measurement": "MIC", "setting": "Escherichia coli [3]", "result": 0.78, "unit": "µg/mL"},
      {"measurement": "MIC", "setting": "Klebsiella pneumoniae", "result": 0.39, "unit": "µg/mL"},
      {"measurement": "MIC", "setting": "Escherichia coli [4]", "result": 0.1, "unit": "µg/mL"}
    ]},
    {"smiles": "CO[C@@]1(NC(=O)Cc2ccccc2)C(=O)N2C(C(=O)[O-])=C(CSC)CO[C@@H]21.[Na+]", "values": [
      {"measurement": "MIC", "setting": "Escherichia coli [1]", "result": 200, "unit": "µg/mL"},
      {"measurement": "Geometric mean", "setting": "Bacteria [2]", "result": 406, "unit": "µM"},
      {"measurement": "MIC", "setting": "Escherichia coli [3]", "result": "> 400", "unit": "µg/mL"},
      {"measurement": "MIC", "setting": "Klebsiella pneumoniae", "result": 100, "unit": "µg/mL"},
      {"measurement": "MIC", "setting": "Escherichia coli [4]", "result": 50, "unit": "µg/mL"}
    ]},
    {"smiles": "COCC1=C(C(=O)[O-])N2C(=O)[C@](NC(=O)Cc3ccccc3)(OC)[C@H]2OC1.[Na+]", "values": [
      {"measurement": "MIC", "setting": "Escherichia coli [1]", "result": 100, "unit": "µg/mL"},
      {"measurement": "Geometric mean", "setting": "Bacteria [2]", "result": 178, "unit": "µM"},
      {"measurement": "MIC", "setting": "Escherichia coli [3]", "result": 200, "unit": "µg/mL"},
      {"measurement": "MIC", "setting": "Klebsiella pneumoniae", "result": 50, "unit": "µg/mL"},
      {"measurement": "MIC", "setting": "Escherichia coli [4]", "result": 25, "unit": "µg/mL"}
    ]},
    {"smiles": "CO[C@@]1(NC(=O)Cc2ccccc2)C(=O)N2C(C(=O)[O-])=C(COC(C)=O)CO[C@@H]21.[Na+]", "values": [
      {"measurement": "MIC", "setting": "Escherichia coli [1]", "result": 3.13, "unit": "µg/mL"},
      {"measurement": "Geometric mean", "setting": "Bacteria [2]", "result": 4.36, "unit": "µM"},
      {"measurement": "MIC", "setting": "Escherichia coli [3]", "result": 3.13, "unit": "µg/mL"},
      {"measurement": "MIC", "setting": "Klebsiella pneumoniae", "result": 1.56, "unit": "µg/mL"},
      {"measurement": "MIC", "setting": "Escherichia coli [4]", "result": 0.78, "unit": "µg/mL"}
    ]},
    {"smiles": "CO[C@@]1(NC(=O)Cc2ccccc2)C(=O)N2C(C(=O)[O-])=C(C)CO[C@@H]21.[Na+]", "values": [
      {"measurement": "MIC", "setting": "Escherichia coli [1]", "result": 100, "unit": "µg/mL"},
      {"measurement": "MIC", "setting": "Escherichia coli [3]", "result": 200, "unit": "µg/mL"},
      {"measurement": "Geometric mean", "setting": "Bacteria [5]", "result": 323, "unit": "µM"},
      {"measurement": "MIC", "setting": "Klebsiella pneumoniae", "result": 100, "unit": "µg/mL"},
      {"measurement": "MIC", "setting": "Escherichia coli [4]", "result": 100, "unit": "µg/mL"}
    ]}
  ]
}
